Experimental data as given in ChEMBL document CHEMBL1148066, “Binding of quinolizidine alkaloids to nicotinic and muscarinic acetylcholine receptors” (J Nat Prod, 1994).

How the values were obtained:
[1] = Displacement of [3H]nicotin from nicotinic ACh receptor
Outline: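 Porcine brain membranes (sucrose/K+-phosphate pH 7.0/EDTA homogenate, 100,000 g pellet) incubated with 3H-nicotine and alkaloids (0.5 nM–10 mM) for 40 min at 20°; 1 mM nicotine defines nonspecific binding. Rapid filtration on BSA-presoaked glass fiber filters, saline washes, scintillation counting; triplicates. IC50 = concentration displacing 50% of specific binding.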

[2] = Displacement of [3H]quinuclidinyl benzilate from muscarinic ACh receptor
Outline: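 Porcine brain membranes (500 µg protein; 10 mM K+-phosphate pH 7.0, 1 mM EDTA) incubated with 3H-QNB and alkaloids (0.5 nM–10 mM) for 1 h at 20°; atropine blank for nonspecific binding. Stopped with ice-cold 0.9% NaCl, rapid glass-fiber filtration, three washes, scintillation counting; triplicates. IC50 = concentration displacing 50% of specific binding.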

Row | SMILES | IC50 [1] | IC50 [2]
1 | O=C1[C@H](O)CC[C@@H]2[C@H]3C[C@@H](CN12)[C@@H]1CCCCN1C3 | 190 µM | 74 µM
2 | O=c1cccc2n1C[C@H]1C[C@@H]2CN2CCCC[C@H]12 [ANAGYRINE] | 2100 µM | 132 µM
3 | C=CC[C@H]1NC[C@H]2C[C@@H]1[C@H]1CC(=O)C=CN1C2 [ALBINE] | 193 µM | 33 µM
4 | OC[C@@H]1CCCN2CCCC[C@H]12 [LUPININE] | > 500 µM | 190 µM
5 | O=C1CCC[C@@H]2[C@H]3C[C@@H](CN12)[C@@H]1C[C@H](O)CCN1C3 | 490 µM | 140 µM
6 | C1CCN2C[C@@H]3C[C@@H](CN4CCCC[C@@H]34)[C@H]2C1 [SPARTEINE] | 331 µM | 21 µM
7 | O=C1CCC[C@@H]2[C@H]3C[C@@H](CN12)[C@@H]1CCCCN1C3 [LUPANINE] | 5 µM | 114 µM
8 | O=C1C=CN2C[C@@H]3C[C@@H](CN4CCCC[C@@H]34)[C@H]2C1 [MULTIFLORINE] | > 500 µM | 47 µM
9 | C=CC[C@@H]1NC[C@@H]2C[C@H]1CN1C(=O)CCC[C@H]21 [ANGUSTIFOLINE] | > 500 µM | 25 µM
10 | C=CCCN1C[C@H]2C[C@@H](C1)[C@H]1CCCC(=O)N1C2 [TETRAHYDRORHOMBIFOLINE] | 310 µM | 129 µM
11 | O=C1[C@H]2C[C@@H](CN3CCCC[C@@H]23)[C@H]2CCCCN12 | 155 µM | 118 µM
12 | CN1C[C@@H]2C[C@H](C1)c1cccc(=O)n1C2 | 0.05 µM | 417 µM
13 | O=c1cccc2n1C[C@@H]1CNC[C@H]2C1 [CYTISINICLINE] | 0.14 µM | 400 µM
